Data published in ChEMBL document CHEMBL5247578, “Effective synthesis of benzimidazoles-imidazo[1,2-a]pyrazine conjugates: A comparative study of mono-and bis-benzimidazoles for antitumor activity” (Eur J Med Chem, 2019).

What was measured:
HEK293 = assay: Cytotoxicity against human HEK293 cells assessed as reduction in cell viability at 0.00000001 M incubated for 48 hrs by MTT colorimetric assay relative to control; assay type: toxicity, cell-based; settings: hek293, 48 h, 0.01 µM, dose 10 nM
HCT-116 = assay: Antiproliferative activity against human HCT-116 cells assessed as cell growth at 0.00001 M incubated for 48 hrs by SRB assay relative to control; assay type: functional; settings: read-out: Activity
In short: (§1)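 NCI-60 five-dose screen (10^-4 to 10^-8 M). Cells grown in RPMI 1640 with 5% FBS and 2 mM L-glutamine, plated at 5,000-40,000 cells/well and preincubated 24 h. Drug given from DMSO stock, then 48 h at 37 °C, 5% CO2. For adherent lines, cells fixed with cold TCA, SRB-stained and read at 515 nm. Percent growth taken against time-zero and untreated control.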

Hs-578T [1] = assay: Growth inhibition against human Hs-578T cells assessed as total growth inhibitory concentration incubated for 48 hrs by sulforhodamine B assay; assay type: functional
UO-31 = assay: Antiproliferative activity against human UO-31 cells assessed as cell growth at 0.00001 M incubated for 48 hrs by SRB assay relative to control; assay type: functional; settings: read-out: Activity
ACHN = assay: Growth inhibition against human ACHN cells incubated for 48 hrs by sulforhodamine B assay; assay type: functional
SNB-19 = assay: Antiproliferative activity against human SNB-19 cells assessed as cell growth at 0.00001 M incubated for 48 hrs by SRB assay relative to control; assay type: functional; settings: read-out: Activity
COLO 205 = assay: Antiproliferative activity against human COLO 205 cells assessed as cell growth at 0.000001 M incubated for 48 hrs by SRB assay relative to control; assay type: functional; settings: read-out: Activity
In short: (§2)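 NCI-60 five-dose screen over 10^-4–10^-8 M (10-fold dilutions). Cells grown in RPMI 1640 with 5% FBS and 2 mM L-glutamine, seeded at 5,000–40,000 cells/well and preincubated 24 h. Drug from DMSO stock, 48 h at 37 °C, 5% CO2. Adherent cells TCA-fixed and stained with 0.4% SRB; A515 read. Percent growth = (Ti−Tz)/(C−Tz)×100, or (Ti−Tz)/Tz×100 when Ti<Tz.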

HCC 2998 = assay: Growth inhibition against human HCC 2998 cells incubated for 48 hrs by sulforhodamine B assay; assay type: functional
NCI-H226 [2] = assay: Antiproliferative activity against human NCI-H226 cells assessed as cell growth inhibition by measuring lethal concentration incubated for 48 hrs by sulforhodamine B assay; assay type: functional; settings: read-out: LC50 (the source's name)
HL-60 = assay: Growth inhibition against human HL-60 cells assessed as total growth inhibitory concentration incubated for 48 hrs by sulforhodamine B assay; assay type: functional
MDA-MB-231 [3] = assay: Antiproliferative activity against human MDA-MB-231 cells assessed as cell growth at 0.00000001 M incubated for 48 hrs by SRB assay relative to control; assay type: functional; settings: dose 10 nM, read-out: Activity
A498 [4] = assay: Antiproliferative activity against human A498 cells assessed as cell growth at 0.0001 M incubated for 48 hrs by SRB assay relative to control; assay type: functional; settings: read-out: Activity; in short: as §2
NCI-H226 [5] = assay: Antiproliferative activity against human NCI-H226 cells assessed as cell growth at 0.0001 M incubated for 48 hrs by SRB assay relative to control; assay type: functional; settings: read-out: Activity
SK-MEL-5 [6] = assay: Antiproliferative activity against human SK-MEL-5 cells assessed as cell growth at 0.0001 M incubated for 48 hrs by SRB assay relative to control; assay type: functional; settings: read-out: Activity
RPMI-8226 [7] = assay: Growth inhibition against human RPMI-8226 cells incubated for 48 hrs by sulforhodamine B assay; assay type: functional
NCI-H322M = assay: Growth inhibition against human NCI-H322M cells assessed as total growth inhibitory concentration incubated for 48 hrs by sulforhodamine B assay; assay type: functional
RPMI-8226 [8] = assay: Antiproliferative activity against human RPMI-8226 cells assessed as cell growth at 0.00000001 M incubated for 48 hrs by SRB assay relative to control; assay type: functional; settings: dose 10 nM, read-out: Activity
Hs-578T [9] = assay: Antiproliferative activity against human Hs-578T cells assessed as cell growth at 0.000001 M incubated for 48 hrs by SRB assay relative to control; assay type: functional; settings: read-out: Activity
In short: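 NCI-60 five-dose mode, 10^-4 to 10^-8 M in 10-fold steps. RPMI 1640, 5% FBS, 2 mM L-glutamine; 24 h preincubation, then 48 h drug exposure at 37 °C. Stocks in DMSO at 400× the top concentration, diluted in medium with gentamicin. TCA fixation, SRB staining, absorbance at 515 nm. Percent growth from time-zero (Tz), control (C) and test (Ti) readings.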

MOLT-4 = assay: Antiproliferative activity against human MOLT-4 cells assessed as cell growth at 0.00000001 M incubated for 48 hrs by SRB assay relative to control; assay type: functional; settings: dose 10 nM, read-out: Activity
SR = assay: Antiproliferative activity against human SR cells assessed as cell growth at 0.000001 M incubated for 48 hrs by SRB assay relative to control; assay type: functional; settings: read-out: Activity
SK-MEL-5 [10] = assay: Antiproliferative activity against human SK-MEL-5 cells assessed as cell growth at 0.00000001 M incubated for 48 hrs by SRB assay relative to control; assay type: functional; settings: dose 10 nM, read-out: Activity
CCRF-CEM = assay: Antiproliferative activity against human CCRF-CEM cells assessed as cell growth at 0.0001 M incubated for 48 hrs by SRB assay relative to control; assay type: functional; settings: read-out: Activity; in short: as §2
A498 [11] = assay: Antiproliferative activity against human A498 cells assessed as cell growth at 0.0000001 M incubated for 48 hrs by SRB assay relative to control; assay type: functional; settings: dose 100 nM, read-out: Activity; in short: as §2
OVCAR-4 = assay: Antiproliferative activity against human OVCAR-4 cells assessed as cell growth at 0.000001 M incubated for 48 hrs by SRB assay relative to control; assay type: functional; settings: read-out: Activity
SK-MEL-2 = assay: Antiproliferative activity against human SK-MEL-2 cells assessed as cell growth at 0.0001 M incubated for 48 hrs by SRB assay relative to control; assay type: functional; settings: read-out: Activity
SK-MEL-5 [12] = assay: Growth inhibition against human SK-MEL-5 cells incubated for 48 hrs by sulforhodamine B assay; assay type: functional
T47D [13] = assay: Antiproliferative activity against human T47D cells assessed as cell growth inhibition by measuring lethal concentration incubated for 48 hrs by sulforhodamine B assay; assay type: functional; settings: read-out: LC50 (the source's name)
In short: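 NCI-60 five-dose screen (10^-4 to 10^-8 M, 10-fold dilutions; DMSO stocks). Cells in RPMI 1640 with 5% FBS and 2 mM L-glutamine, preincubated 24 h, then exposed 48 h at 37 °C, 5% CO2. Fixed with cold TCA, stained with 0.4% SRB, absorbance read at 515 nm. Time-zero plates used as reference. LC50 taken from [(Ti-Tz)/Tz]×100 […].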

MDA-MB-231 [14] = assay: Antiproliferative activity against human MDA-MB-231 cells assessed as cell growth at 0.0001 M incubated for 48 hrs by SRB assay relative to control; assay type: functional; settings: read-out: Activity
HOP-92 = assay: Antiproliferative activity against human HOP-92 cells assessed as cell growth at 0.00001 M incubated for 48 hrs by SRB assay relative to control; assay type: functional; settings: read-out: Activity; in short: as §1
HCT-15 = assay: Growth inhibition against human HCT-15 cells incubated for 48 hrs by sulforhodamine B assay; assay type: functional
T47D [15] = assay: Antiproliferative activity against human T47D cells assessed as cell growth at 0.00001 M incubated for 48 hrs by SRB assay relative to control; assay type: functional; settings: read-out: Activity

c1ccc(Cn2cnc3ccc(-c4nc(-c5ccc6c(c5)ncn6C5CCCCC5)cn5ccnc45)cc32)cc1
Activity (HEK293): 12.08% | growth at 10 µM (HCT-116): -74% | TGI (Hs-578T [1]): > 100000 nM | growth at 10 µM (UO-31): -40% | GI50 (ACHN): 3080 nM | growth at 10 µM (SNB-19): 28% | growth at 1 µM (COLO 205): 92% | GI50 (HCC 2998): 1900 nM | CC50 (NCI-H226 [2]): > 100000 nM | TGI (HL-60): 6650 nM | growth at 0.01 µM (MDA-MB-231 [3]): 102% | growth at 100 µM (A498 [4]): -83% | growth at 100 µM (NCI-H226 [5]): 36% | growth at 100 µM (SK-MEL-5 [6]): -46% | GI50 (RPMI-8226 [7]): 1150 nM | TGI (NCI-H322M): > 100000 nM | growth at 0.01 µM (RPMI-8226 [8]): 108% | growth at 1 µM (Hs-578T [9]): 88% | growth at 0.01 µM (MOLT-4): 112% | growth at 1 µM (SR): 63% | growth at 0.01 µM (SK-MEL-5 [10]): 101% | growth at 100 µM (CCRF-CEM): 9% | growth at 0.1 µM (A498 [11]): 101% | growth at 1 µM (OVCAR-4): 96% | growth at 100 µM (SK-MEL-2): -33% | GI50 (SK-MEL-5 [12]): 1500 nM | CC50 (T47D [13]): > 100000 nM | growth at 100 µM (MDA-MB-231 [14]): -31% | growth at 10 µM (HOP-92): -90% | GI50 (HCT-15): 1570 nM | growth at 10 µM (T47D [15]): -2%

COc1ccc(-c2cn3ccnc3c(-c3ccc4ncn(C5CCCCC5)c4c3)n2)cc1
Activity (HEK293): 13.96% | growth at 10 µM (HCT-116): -15% | TGI (Hs-578T [1]): 49300 nM | growth at 10 µM (UO-31): 14% | GI50 (ACHN): 692 nM | growth at 10 µM (SNB-19): 22% | growth at 1 µM (COLO 205): 76% | GI50 (HCC 2998): 2920 nM | CC50 (NCI-H226 [2]): > 100000 nM | TGI (HL-60): 5050 nM | growth at 0.01 µM (MDA-MB-231 [3]): 99% | growth at 100 µM (A498 [4]): 24% | growth at 100 µM (NCI-H226 [5]): 39% | growth at 100 µM (SK-MEL-5 [6]): -31% | GI50 (RPMI-8226 [7]): 2960 nM | TGI (NCI-H322M): > 100000 nM | growth at 0.01 µM (RPMI-8226 [8]): 104% | growth at 1 µM (Hs-578T [9]): 53% | growth at 0.01 µM (MOLT-4): 100% | growth at 1 µM (SR): 48% | growth at 0.01 µM (SK-MEL-5 [10]): 98% | growth at 100 µM (CCRF-CEM): 22% | growth at 0.1 µM (A498 [11]): 92% | growth at 1 µM (OVCAR-4): 84% | growth at 100 µM (SK-MEL-2): 3% | GI50 (SK-MEL-5 [12]): 698 nM | CC50 (T47D [13]): > 100000 nM | growth at 100 µM (MDA-MB-231 [14]): 19% | growth at 10 µM (HOP-92): 2% | GI50 (HCT-15): 722 nM | growth at 10 µM (T47D [15]): -24%
